The target in one test is T1, mouse sEH (Mus musculus, UniProt P34914).
T1 sequence (P34914 1-554): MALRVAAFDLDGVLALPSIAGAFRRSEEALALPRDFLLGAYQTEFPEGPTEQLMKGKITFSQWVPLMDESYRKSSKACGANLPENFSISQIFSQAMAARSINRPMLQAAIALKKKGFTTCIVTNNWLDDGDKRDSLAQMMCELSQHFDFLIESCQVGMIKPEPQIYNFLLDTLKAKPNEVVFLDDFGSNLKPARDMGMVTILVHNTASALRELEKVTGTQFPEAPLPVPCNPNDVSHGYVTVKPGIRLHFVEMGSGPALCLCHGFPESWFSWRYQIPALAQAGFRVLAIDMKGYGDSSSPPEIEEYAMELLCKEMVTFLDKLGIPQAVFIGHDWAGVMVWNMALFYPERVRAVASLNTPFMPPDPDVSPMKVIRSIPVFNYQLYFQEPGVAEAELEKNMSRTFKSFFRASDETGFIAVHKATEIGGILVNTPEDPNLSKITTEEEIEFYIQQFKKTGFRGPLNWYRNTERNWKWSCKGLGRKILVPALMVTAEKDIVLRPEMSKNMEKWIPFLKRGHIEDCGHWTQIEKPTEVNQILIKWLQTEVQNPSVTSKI
In words: sEH fluorescent inhibition assay, recombinant mouse sEH. It is filed as biochemical.

For the next test, the target named is T2, human FAAH (Homo sapiens, UniProt O00519).
T2 sequence (O00519 1-579): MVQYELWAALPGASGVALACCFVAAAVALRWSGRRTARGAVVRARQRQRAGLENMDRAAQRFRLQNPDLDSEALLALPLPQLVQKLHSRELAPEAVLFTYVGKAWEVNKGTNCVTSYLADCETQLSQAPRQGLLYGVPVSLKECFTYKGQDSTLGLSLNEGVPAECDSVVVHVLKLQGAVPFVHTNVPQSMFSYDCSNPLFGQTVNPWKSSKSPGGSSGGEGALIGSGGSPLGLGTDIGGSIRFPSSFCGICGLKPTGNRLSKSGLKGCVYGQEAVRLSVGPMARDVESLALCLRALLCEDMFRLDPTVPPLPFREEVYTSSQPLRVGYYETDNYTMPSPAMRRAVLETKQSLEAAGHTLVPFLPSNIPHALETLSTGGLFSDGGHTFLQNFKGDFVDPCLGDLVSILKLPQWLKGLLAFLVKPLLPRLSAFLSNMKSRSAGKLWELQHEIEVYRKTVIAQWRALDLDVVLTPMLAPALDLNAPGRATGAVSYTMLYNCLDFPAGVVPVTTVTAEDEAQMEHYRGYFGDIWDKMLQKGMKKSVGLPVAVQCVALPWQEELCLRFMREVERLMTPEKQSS
As to the kind of experiment: Ki and kinact determination on FAAH. It is filed as biochemical. A digest of the protocol:
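Crude baculovirus-expressed recombinant FAAH (High Five cell S9 fraction in 50 mM Tris/HCl pH 8.0, 1 mM CHAPS, 10% glycerol). OMP (100 μM final) was mixed with a range of test compound concentrations and held 5 min at 37 °C.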

Another test deals with T3, rat FAAH (Rattus norvegicus, UniProt P97612).
T3 sequence (P97612 1-579): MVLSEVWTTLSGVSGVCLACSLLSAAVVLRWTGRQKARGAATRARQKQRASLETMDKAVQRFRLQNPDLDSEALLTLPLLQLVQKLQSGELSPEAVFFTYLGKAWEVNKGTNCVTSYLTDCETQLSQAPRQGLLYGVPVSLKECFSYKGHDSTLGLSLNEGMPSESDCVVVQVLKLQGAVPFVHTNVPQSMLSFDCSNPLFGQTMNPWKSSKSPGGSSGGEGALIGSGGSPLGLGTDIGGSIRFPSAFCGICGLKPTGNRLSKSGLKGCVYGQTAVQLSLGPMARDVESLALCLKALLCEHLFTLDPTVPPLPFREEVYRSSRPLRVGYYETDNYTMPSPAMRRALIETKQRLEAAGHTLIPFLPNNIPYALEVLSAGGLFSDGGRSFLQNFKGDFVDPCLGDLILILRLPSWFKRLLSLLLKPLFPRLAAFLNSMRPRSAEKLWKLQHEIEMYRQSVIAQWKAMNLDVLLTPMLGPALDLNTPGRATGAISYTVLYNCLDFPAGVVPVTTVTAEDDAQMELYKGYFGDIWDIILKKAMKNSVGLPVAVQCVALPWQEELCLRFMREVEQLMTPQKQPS
As to the kind of experiment: FAAH fluorescent inhibition assay, rat brain microsomes. It is filed as biochemical. In outline: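 Rat brain microsomes: tissue homogenized in 20 mM phosphate (pH 7.4, 5 mM EDTA), spun at 9000g for 20 min, then 100 000g for 1 h, and stored at −80 °C. OMP (100 μM final) in 0.1 M sodium phosphate pH 8, 0.1 mg/mL BSA, 2% DMSO, 37 °C. Fluorescence (ex 303/em 394 nm) read every 30 s for 10 min. No-enzyme background subtracted. IC50 from linear regression of log[I] vs % remaining activity; triplicates.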

Test [1] deals with serine hydrolases. In words: Activity-based protein profiling. Format: biochemical, mouse. Particulars: mouse liver tissue homogenate, inhibitor 20 µM.
For test [2], the target named is T4, serine hydrolases (Mus musculus, UniProt O08914).
T4 sequence (O08914 1-579): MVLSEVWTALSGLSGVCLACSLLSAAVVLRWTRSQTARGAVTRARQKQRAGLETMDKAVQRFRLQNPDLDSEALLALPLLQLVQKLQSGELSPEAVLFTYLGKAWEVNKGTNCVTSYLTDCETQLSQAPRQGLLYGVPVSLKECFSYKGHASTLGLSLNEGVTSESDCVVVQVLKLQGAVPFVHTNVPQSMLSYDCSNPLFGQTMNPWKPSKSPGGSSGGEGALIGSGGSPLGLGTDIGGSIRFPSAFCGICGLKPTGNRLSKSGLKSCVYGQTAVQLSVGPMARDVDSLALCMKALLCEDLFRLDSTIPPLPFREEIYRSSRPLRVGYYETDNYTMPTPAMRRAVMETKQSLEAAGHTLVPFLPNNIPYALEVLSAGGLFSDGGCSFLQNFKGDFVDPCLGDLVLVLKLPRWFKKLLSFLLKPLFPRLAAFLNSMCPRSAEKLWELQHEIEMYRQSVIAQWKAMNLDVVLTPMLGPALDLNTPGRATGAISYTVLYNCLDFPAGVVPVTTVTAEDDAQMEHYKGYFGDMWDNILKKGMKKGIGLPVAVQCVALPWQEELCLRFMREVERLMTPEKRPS
In words: Activity-based protein profiling. Format: biochemical. To be noted: mouse brain tissue homogenate, inhibitor 20 µM.

[3] abbreviates: FAAH IC50 (60 min pre-incubation), 60 min pre-incubation.

The values that follow come from publication PMC6210075 (ACS Omega, 2018).

Consider `O=C(Nc1cccnc1)N1CCC(Cc2cccc(Oc3ccc(C(F)(F)F)cn3)c2)CC1` [PF-3845, reference compound], for which the IC50 at mouse sEH came to 1200 nM; on rat FAAH (setting [3]) it was 0.2 nM. In addition, on human FAAH, the Ki was 3.5 nM. The “other serine hydrolase bands (ABPP)” value with serine hydrolases [1] is on record as “neither 11, 13, 14, 18, nor PF-3845 had any effect on the intensity of other bands”. Moreover, at serine hydrolases [2], the “intensity of the FAAH band (ABPP)” value is “reduced”.

`O=C(Nc1ccc(C(F)(F)F)cc1F)N1CCC(Cc2cccc(Oc3ccc(C(F)(F)F)cn3)c2)CC1` [compound 18]: the half-inhibitory concentration (IC50) at mouse sEH came out at 360 nM. Moreover, on human FAAH, the affinity corresponds to a Ki of 24 nM, the kinact was 0.000283 s⁻¹ and the kinact/KI is 700000 M⁻¹ s⁻¹. The same molecule gave an IC50 against rat FAAH (FAAH IC50 (5 min pre-incubation), 5 min pre-incubation) of more than 10000 nM. Further, the IC50 against rat FAAH (setting [3]) was 1100 nM. For the same molecule, the “other serine hydrolase bands (ABPP)” value with serine hydrolases [1] is reported as “neither 11, 13, 14, 18, nor PF-3845 had any effect on the intensity of other bands”. For the same molecule, the “intensity of the FAAH band (ABPP)” value at serine hydrolases [2] is listed as “does not appear to fully inhibit the band corresponding to FAAH”.
